{"data": "Experimental data pooled from the literature", "target": "Tyrosine-protein kinase Srms (SRMS, Homo sapiens, UniProt Q9H3Y6)"}
{"Compound": "COc1cnc(Nc2cccc(S(N)(=O)=O)c2)nc1N1CCN(c2ccccc2)C(=O)C1", "assay": "binding, competition with immobilised ligand", "conditions": "1 µM", "remaining binding": "90%"}
{"Compound": "O=C(c1ccc(Nc2ncc(Cl)c(-c3cc4ccccc4s3)n2)cc1)N1CCC(N2CCCC2)CC1", "assay": "binding, competition with immobilised ligand", "conditions": "1 µM", "remaining binding": "81%"}
{"Compound": "c1cncc(-c2cccc(Nc3nccc(NC4CCCCC4)n3)c2)c1", "assay": "binding, competition with immobilised ligand", "conditions": "10 µM", "remaining binding": "71%"}
{"Compound": "CN(C)c1nccc(-c2cnc3ncccn23)n1", "assay": "binding", "conditions": "1 µM", "remaining binding": "63%"}
{"Compound": "O=C(c1ccc(Nc2ncc(Cl)c(-c3ccc(Cl)s3)n2)cc1)N1CCC(N2CCCC2)CC1", "assay": "binding, competition with immobilised ligand", "conditions": "1 µM", "remaining binding": "98%"}
{"Compound": "CC(C)(O)c1cncc(-c2nc3ccc(F)cc3n2C2CC2)c1", "assay": "cell-free assay, competition with immobilised ligand", "conditions": "1 µM", "remaining binding": "100%"}
{"Compound": "C[C@H]1CCN(c2nccc(-c3cnn4ncccc34)n2)C1", "assay": "binding", "conditions": "1 µM", "remaining binding": "71%"}
{"Compound": "COc1cc(-c2cn(C3CCc4ccccc4N(CC(F)(F)F)C3=O)nn2)ccc1-n1ccc(C)n1 (stereo not shown)", "assay": "cell-free assay, competition with immobilised ligand", "conditions": "1 µM", "remaining binding": "84%"}
{"Compound": "C[C@@H](c1ccc(-n2cnc3c(N)ncnc32)cc1)N1CCc2nn(C)c(Cc3ccccc3)c2C1=O", "assay": "binding, competition with immobilised ligand", "conditions": "0.1 µM", "remaining binding": "44%"}
{"Compound": "N[C@H]1CCN(c2nccc(-c3cnn4ncccc34)n2)C1", "assay": "binding", "conditions": "1 µM", "remaining binding": "88%"}
{"Compound": "CS(=O)(=O)NCC[C@H](NC(=O)c1cncc2c1cnn2-c1ccc(F)cc1)c1ccnc(S(C)(=O)=O)c1", "assay": "cell-free assay, competition with immobilised ligand", "conditions": "1 µM", "remaining binding": "83%"}
{"Compound": "COc1cnc(Nc2cccc(S(N)(=O)=O)c2)nc1N1CCN(c2ccccc2)CC1", "assay": "binding, competition with immobilised ligand", "conditions": "1 µM", "remaining binding": "83%"}
{"Compound": "CCC(=N\\O)/C(C)=C/c1ccc(F)cc1", "assay": "cell-free assay, competition with immobilised ligand", "conditions": "1 µM", "remaining binding": "76%"}
{"Compound": "COc1ncc2cc3ccccc3nc2c1C#N", "assay": "cell-free assay, competition with immobilised ligand", "conditions": "5 µM", "remaining binding": "100%"}
{"Compound": "O=C(Nc1cccnn1)N1CCC(=Cc2cccc(Oc3ccc(C(F)(F)F)cn3)c2)CC1", "assay": "cell-free assay, competition with immobilised ligand", "conditions": "1 µM", "remaining binding": "95%"}
{"Compound": "CC1CCCN1c1nccc(-c2cnn3ncccc23)n1 (stereo not shown)", "assay": "binding", "conditions": "1 µM", "remaining binding": "100%"}
{"Compound": "CCCOc1ccc([C@@H]2[C@@H](C(=O)O)[C@H](c3ccc4c(c3)OCO4)CN2CC(=O)Nc2c(CC)cccc2CC)cc1", "assay": "cell-free assay, competition with immobilised ligand", "conditions": "1 µM", "remaining binding": "90%"}
{"Compound": "Cc1cnc(Nc2ccc(C(=O)N3CCC(N4CCCC4)CC3)cc2)nc1-c1cc2ccccc2s1", "assay": "binding, competition with immobilised ligand", "conditions": "1 µM", "remaining binding": "68%"}
{"Compound": "CN(CCCC(F)(F)F)c1nccc(-c2cnn3ncccc23)n1", "assay": "binding", "conditions": "1 µM", "remaining binding": "100%"}
{"Compound": "O=C(Nc1cccnn1)N1CC(C/C=C/c2cncc(Oc3ccc(C(F)(F)F)cn3)n2)C1", "assay": "cell-free assay, competition with immobilised ligand", "conditions": "1 µM", "remaining binding": "67%"}
{"Compound": "O=C(NCC1CCOCC1)c1n[nH]cc1NC(=O)c1c(F)cccc1F", "assay": "binding, competition with immobilised ligand", "conditions": "1 µM", "remaining binding": "100%"}
{"Compound": "COc1ccnn2ncc(-c3ccnc(N(C)C)n3)c12", "assay": "binding", "conditions": "1 µM", "remaining binding": "78%"}
